Measurements from different studies.
Each line is one published result; the experiments were not run side by side.
Effect on: cell growth or viability

The GI50 of COc1cccc(Oc2ccccc2NC(=O)CNC(=O)c2cccc3ccccc23)c1 is reported as 191 nM (KM12; SRB; 48 h).
For C=CC(=O)N1CCC[C@@H](n2nc(-c3ccc(Oc4ccccc4)cc3)c3c(N)ncnc32)C1, the GI50 was > 10000 nM (KMS-12-BM; 48 h).
For CN1C(=O)/C(=N\NC(=O)c2cc3ccccc3[nH]2)c2cc(Cl)ccc21, the inhibition was 81.8% (ZR75; 30 µM).
O=C1Nc2ccccc2C1=NNc1nnc(Cc2ccccc2)c2ccccc12 gave an inhibition of 54.3% (ZR75; 30 µM).
The viability of CC(C)(C)c1nc(-c2cccc(NS(=O)(=O)c3c(F)cccc3F)c2F)c(-c2ccnc(N)n2)s1 is reported as 47.7% (WM 266-4; MTT; 25 µM; 48 h).
CN1C(=O)/C(=N\NC(=O)c2cc3ccccc3[nH]2)c2cc(F)ccc21 has an inhibition of 78.8% (ZR75; 30 µM).
Cn1c(=O)c(NN=C2C(=O)Nc3ccc(Br)cc32)nc2ccccc21 has an inhibition of 62.1% (ZR75; 30 µM).
Cc1ccc(C(CS(=O)(=O)c2ccccc2)=NNC2=NC(=O)C(=NNc3ccccc3)S2)cc1 has a viability of 48.2% (WM 266-4; MTT; 6.3 µM; 48 h).
With O=C(Nc1ccc(F)cc1)Nc1cccc(C(=O)Nc2ccc3[nH]ncc3c2)c1 the IC50 was 40300 nM (KM12; ATP luminescence; 72 h).
For Cc1ccc(C(CS(=O)(=O)c2ccccc2)=NNc2nc(-c3ccc(OCCCCOc4ccc(-c5csc(NN=C(CS(=O)(=O)c6ccccc6)c6ccc(C)cc6)n5)cc4)cc3)cs2)cc1, the viability was 48.8% (WM 266-4; MTT; 25 µM; 48 h).
With COc1ccc2c(c1)C(=NNc1ncnc3cc(OC)c(OC)cc13)C(=O)N2 the inhibition was 32% (ZR75; 10 µM).
For O=C1Nc2ccc(F)cc2/C1=N/NC(=O)c1cc2ccccc2[nH]1, the inhibition was 40% (ZR75; 30 µM).
With Cc1ccc2c(c1)C(=NNc1nc3ccccc3n(C)c1=O)C(=O)N2 the inhibition was 71% (ZR75; 30 µM).
With O=C1Nc2ccc(Br)cc2/C1=N/NC(=O)c1cc2ccccc2[nH]1 the inhibition was 58.9% (ZR75; 30 µM).
COc1cc2ncnc(NN=C3C(=O)Nc4ccc(C)cc43)c2cc1OC gave an inhibition of 40.4% (ZR75; 30 µM).
NC(=S)NN=C(CS(=O)(=O)c1ccccc1)c1ccc(F)cc1 gave a viability of 58% (WM 266-4; MTT; 0.4 µM; 48 h).
With Cc1cc(C)n(C(=S)[S][Au][PH](CCCCCC[PH]([Au][S]C(=S)n2nc(C)cc2C)(c2ccccc2)c2ccccc2)(c2ccccc2)c2ccccc2)n1 the GI50 was 386 nM (KM12).
The inhibition of COc1ccc2c(c1)C(=NNc1nc3ccccc3n(C)c1=O)C(=O)N2 is reported as 76% (ZR75; 30 µM).
The GI50 of CC#CC(=O)N1CC[C@@H](n2cc(-c3ccc(Oc4c(F)cccc4F)cc3)c3c(N)n[nH]c(=O)c32)C1 is reported as 4880 nM (JeKo-1; ATP luminescence; 72 h).
For COc1cc2ncnc(NN=C3C(=O)Nc4ccccc43)c2cc1OC, the inhibition was 50.4% (ZR75; 30 µM).
With Cc1ccc(C(CS(=O)(=O)c2ccccc2)=NN=C2N=C(c3ccc(Br)cc3)CS2)cc1 the viability was 63.8% (WM 266-4; MTT; 0.4 µM; 48 h).
With Cn1cc(-c2cc(N3CCCCS3(=O)=O)ccc2Oc2ccc(F)cc2F)c2c(F)c[nH]c2c1=O the GI50 was 8.1 nM (MOLM-14; CCK-8; 72 h).
For Cc1ccc(C(CS(=O)(=O)c2ccccc2)=NNc2nc(C)c(N=Nc3cccc(C)c3)s2)cc1, the viability was 32.8% (WM 266-4; MTT; 100 µM; 48 h).
COc1ccc2c(c1)/C(=N/NC(=O)c1cc3ccccc3[nH]1)C(=O)N2C gave an inhibition of 82.5% (ZR75; 30 µM).
CNC(=O)c1cc(Oc2ccc(NC(=O)Nc3ccc(Cl)c(C(F)(F)F)c3)cc2)ccn1 has a viability of 50.7% (WM 266-4; MTT; 6.3 µM; 48 h).
The inhibition of COc1ccc2c(c1)/C(=N/NC(=O)c1cc3ccccc3[nH]1)C(=O)N2 is reported as 65.9% (ZR75; 30 µM).
With COc1ccc(-c2nc(NN=C3C(=O)Nc4ccc(F)cc43)c3ccccc3n2)cc1OC the inhibition was 26.5% (ZR75; 30 µM).
